Results reported in publication PMC7161550 (British Journal of Pharmacology, 2020).
pIC50: −log10 of the molar value. “And” between values parts separate entries of the source, which are not always exact repeats. Equal values may be shown once. Read-outs that look alike come from different tables or passages of the source.

Tests used:
[1] = type: in vivo; conditions: rat, 10 mg·kg^−1 p.o.
OAT3 = OAT3 (Homo sapiens, UniProt Q8TCC7); assay: Transporter inhibition, probe substrate accumulation; type: in vitro ADME; conditions: HEK293 cells stably transfected with OAT3
Sequence of OAT3 (Q8TCC7 whole entry): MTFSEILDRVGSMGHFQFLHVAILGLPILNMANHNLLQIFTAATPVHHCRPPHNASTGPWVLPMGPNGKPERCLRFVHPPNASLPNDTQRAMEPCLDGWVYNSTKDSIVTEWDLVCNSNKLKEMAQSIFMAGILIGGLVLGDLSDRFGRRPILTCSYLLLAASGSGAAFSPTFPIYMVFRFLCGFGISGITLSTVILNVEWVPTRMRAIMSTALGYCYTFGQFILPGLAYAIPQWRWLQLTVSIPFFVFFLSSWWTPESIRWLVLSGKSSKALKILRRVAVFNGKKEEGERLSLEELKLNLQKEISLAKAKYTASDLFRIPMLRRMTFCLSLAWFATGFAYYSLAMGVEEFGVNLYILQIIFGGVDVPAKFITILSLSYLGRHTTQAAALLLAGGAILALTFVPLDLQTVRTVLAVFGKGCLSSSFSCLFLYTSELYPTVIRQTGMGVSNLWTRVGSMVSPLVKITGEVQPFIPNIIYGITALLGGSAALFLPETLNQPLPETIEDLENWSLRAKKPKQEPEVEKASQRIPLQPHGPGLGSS
Method in brief: (§1)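 Inhibition of probe substrate accumulation in transfected cells: CHO‑K1 for OAT1 and OCT1; HEK293 for OAT3, OATP1B1 and OATP1B3; MDCKII for OCT2, MATE1 and MATE2‑K. Each transporter's activity was confirmed with a positive control substrate or inhibitor.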

CaI‐PLA2 (PLA2G6) = CaI‐PLA2 (PLA2G6) (Rattus norvegicus, UniProt P97570); assay: ABPP ex vivo, rat brain after oral BIA 10‐2474; type: in vivo
Sequence of CaI‐PLA2 (PLA2G6) (P97570 whole entry): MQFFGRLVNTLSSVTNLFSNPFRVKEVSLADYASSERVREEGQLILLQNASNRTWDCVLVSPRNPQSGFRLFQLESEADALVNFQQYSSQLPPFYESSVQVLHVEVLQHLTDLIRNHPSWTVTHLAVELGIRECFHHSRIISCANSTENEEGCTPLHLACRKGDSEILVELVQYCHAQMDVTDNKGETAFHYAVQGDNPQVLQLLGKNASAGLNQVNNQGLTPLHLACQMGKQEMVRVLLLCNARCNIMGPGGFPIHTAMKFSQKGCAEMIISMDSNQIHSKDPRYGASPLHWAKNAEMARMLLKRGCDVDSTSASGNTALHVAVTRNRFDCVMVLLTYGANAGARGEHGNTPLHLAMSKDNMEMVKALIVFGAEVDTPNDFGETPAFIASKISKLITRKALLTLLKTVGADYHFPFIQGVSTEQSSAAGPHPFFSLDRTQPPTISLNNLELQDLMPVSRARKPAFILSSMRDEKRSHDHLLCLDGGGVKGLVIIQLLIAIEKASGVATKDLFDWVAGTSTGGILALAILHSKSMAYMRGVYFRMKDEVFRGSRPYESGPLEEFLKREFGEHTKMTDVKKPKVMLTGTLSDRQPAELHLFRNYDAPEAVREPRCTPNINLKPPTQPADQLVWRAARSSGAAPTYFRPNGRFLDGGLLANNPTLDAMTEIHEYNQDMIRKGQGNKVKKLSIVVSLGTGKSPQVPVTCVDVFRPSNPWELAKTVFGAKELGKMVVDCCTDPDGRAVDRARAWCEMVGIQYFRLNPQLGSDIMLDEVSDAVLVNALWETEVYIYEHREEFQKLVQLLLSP

OCT1 = OCT1 (Homo sapiens, UniProt O15245); assay: Transporter inhibition, probe substrate accumulation; type: in vitro ADME; conditions: CHO-K1 cells stably transfected with OCT1
Sequence of OCT1 (O15245 whole entry): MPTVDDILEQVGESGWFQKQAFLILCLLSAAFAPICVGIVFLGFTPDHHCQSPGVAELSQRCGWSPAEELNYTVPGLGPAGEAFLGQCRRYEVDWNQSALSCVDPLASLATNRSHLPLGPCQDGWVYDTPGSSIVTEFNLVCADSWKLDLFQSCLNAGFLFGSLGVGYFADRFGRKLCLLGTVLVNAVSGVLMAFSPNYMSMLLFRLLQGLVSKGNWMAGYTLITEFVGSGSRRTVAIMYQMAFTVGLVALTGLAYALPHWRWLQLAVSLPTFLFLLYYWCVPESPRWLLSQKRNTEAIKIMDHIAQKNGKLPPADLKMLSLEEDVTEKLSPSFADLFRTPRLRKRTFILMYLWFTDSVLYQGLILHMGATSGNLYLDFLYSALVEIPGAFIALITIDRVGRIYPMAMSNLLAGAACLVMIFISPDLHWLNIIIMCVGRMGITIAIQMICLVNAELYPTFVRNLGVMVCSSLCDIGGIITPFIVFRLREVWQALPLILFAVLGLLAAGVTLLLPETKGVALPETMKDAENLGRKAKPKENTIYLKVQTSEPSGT
Method in brief: as §1

human MATE2-K = human MATE2-K (Homo sapiens, UniProt Q86VL8); assay: as above; type: in vitro ADME
Sequence of human MATE2-K (Q86VL8 1-566 isoform Q86VL8-3): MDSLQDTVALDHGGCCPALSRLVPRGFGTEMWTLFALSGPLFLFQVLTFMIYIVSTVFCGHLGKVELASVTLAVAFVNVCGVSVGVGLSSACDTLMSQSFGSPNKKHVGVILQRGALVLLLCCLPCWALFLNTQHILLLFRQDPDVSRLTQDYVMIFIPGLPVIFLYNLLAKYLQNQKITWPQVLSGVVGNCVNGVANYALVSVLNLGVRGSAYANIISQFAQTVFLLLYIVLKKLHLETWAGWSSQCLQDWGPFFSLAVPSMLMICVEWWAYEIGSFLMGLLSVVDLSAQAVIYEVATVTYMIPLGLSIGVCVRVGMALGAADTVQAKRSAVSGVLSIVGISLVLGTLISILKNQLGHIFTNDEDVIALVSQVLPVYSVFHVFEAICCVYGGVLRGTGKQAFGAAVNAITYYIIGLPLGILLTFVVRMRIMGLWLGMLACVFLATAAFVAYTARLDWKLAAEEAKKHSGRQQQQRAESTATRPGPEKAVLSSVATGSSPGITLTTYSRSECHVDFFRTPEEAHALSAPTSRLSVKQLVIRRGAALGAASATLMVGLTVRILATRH
Method in brief: as §1

human OATP1B1 = human OATP1B1 (Homo sapiens, UniProt Q9Y6L6); assay: as above; type: in vitro ADME; conditions: 0.033–33.3 μM
Sequence of human OATP1B1 (Q9Y6L6 whole entry): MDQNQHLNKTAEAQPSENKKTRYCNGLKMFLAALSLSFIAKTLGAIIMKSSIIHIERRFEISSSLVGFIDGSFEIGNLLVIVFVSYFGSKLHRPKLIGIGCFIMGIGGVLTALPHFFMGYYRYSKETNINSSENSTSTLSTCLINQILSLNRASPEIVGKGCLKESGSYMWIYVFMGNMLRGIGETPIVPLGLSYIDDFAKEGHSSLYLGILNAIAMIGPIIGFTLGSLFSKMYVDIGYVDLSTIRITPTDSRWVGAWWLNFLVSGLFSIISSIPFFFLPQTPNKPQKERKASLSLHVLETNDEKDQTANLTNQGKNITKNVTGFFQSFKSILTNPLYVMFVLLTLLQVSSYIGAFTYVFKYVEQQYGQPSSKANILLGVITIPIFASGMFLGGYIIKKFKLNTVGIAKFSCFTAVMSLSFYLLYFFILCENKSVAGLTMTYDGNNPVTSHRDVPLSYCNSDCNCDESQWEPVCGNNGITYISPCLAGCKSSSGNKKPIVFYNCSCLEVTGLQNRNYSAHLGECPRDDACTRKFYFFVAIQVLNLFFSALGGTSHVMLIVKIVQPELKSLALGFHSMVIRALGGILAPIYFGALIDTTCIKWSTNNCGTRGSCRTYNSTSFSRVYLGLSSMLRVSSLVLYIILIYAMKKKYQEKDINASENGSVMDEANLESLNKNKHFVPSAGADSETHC
Method in brief: as §1

[2] = tested on: brain fatty acid amides (AEA, PEA, OEA); assay: Fatty acid amides; type: in vivo; conditions: mouse brain, 8 hr
Method in brief: (§2)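 Frozen brains were thawed at 4°C and weighed. Each sample was extracted with chloroform:MeOH (2:1) plus 0.1 M phosphate buffer, pH 5.6. Deuterated internal standards were spiked in: AEA‑d8, PEA‑d4 and OEA‑d2 for the fatty acid amides, and 2‑AG‑d8 for 2‑AG.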

OCT2 = OCT2 (Homo sapiens, UniProt O15244); assay: Transporter inhibition, probe substrate accumulation; type: in vitro ADME; conditions: MDCKII cells stably transfected with OCT2
Sequence of OCT2 (O15244 whole entry): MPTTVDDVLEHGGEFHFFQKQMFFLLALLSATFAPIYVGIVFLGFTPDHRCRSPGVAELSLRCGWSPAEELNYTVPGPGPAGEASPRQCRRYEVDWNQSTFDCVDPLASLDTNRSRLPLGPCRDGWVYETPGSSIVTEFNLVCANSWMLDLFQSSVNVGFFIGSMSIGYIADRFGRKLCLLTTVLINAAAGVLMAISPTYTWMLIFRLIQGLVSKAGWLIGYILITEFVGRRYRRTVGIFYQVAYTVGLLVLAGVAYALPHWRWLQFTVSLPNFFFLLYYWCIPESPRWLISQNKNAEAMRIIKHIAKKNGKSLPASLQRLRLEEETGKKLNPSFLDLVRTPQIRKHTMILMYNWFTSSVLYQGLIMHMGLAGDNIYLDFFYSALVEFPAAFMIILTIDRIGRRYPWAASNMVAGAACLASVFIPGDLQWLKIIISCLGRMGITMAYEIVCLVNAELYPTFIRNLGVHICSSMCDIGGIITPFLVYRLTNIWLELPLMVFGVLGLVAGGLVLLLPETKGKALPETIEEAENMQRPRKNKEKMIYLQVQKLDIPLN
Method in brief: as §1

[3] = tested on: brain 2‐arachidonoylglycerol (2‐AG); assay: 2‐arachidonoylglycerol; type: in vivo; conditions: mouse, 10 mg·kg^−1 p.o.
Method in brief: as §2

CYP1A2 = CYP1A2 (Homo sapiens, UniProt P05177); assay: CYP inhibition, pooled human liver microsomes; type: in vitro ADME; conditions: 0.33–99.2 μM, co‐ and pre‐incubation
Method in brief: (§3)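 The rate of metabolite formation was measured; testosterone was one CYP3A4 substrate. Controls: solvent vehicle, enzyme-selective inhibitors, mechanism-based inhibitors. Analysis by HPLC with online radio-detection or LC/MS/MS.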

[4] = target: T1, rat brain fatty acid amide hydrolase (FAAH) (Rattus norvegicus, UniProt P97612); type: biochemical
T1 sequence (P97612 1-579): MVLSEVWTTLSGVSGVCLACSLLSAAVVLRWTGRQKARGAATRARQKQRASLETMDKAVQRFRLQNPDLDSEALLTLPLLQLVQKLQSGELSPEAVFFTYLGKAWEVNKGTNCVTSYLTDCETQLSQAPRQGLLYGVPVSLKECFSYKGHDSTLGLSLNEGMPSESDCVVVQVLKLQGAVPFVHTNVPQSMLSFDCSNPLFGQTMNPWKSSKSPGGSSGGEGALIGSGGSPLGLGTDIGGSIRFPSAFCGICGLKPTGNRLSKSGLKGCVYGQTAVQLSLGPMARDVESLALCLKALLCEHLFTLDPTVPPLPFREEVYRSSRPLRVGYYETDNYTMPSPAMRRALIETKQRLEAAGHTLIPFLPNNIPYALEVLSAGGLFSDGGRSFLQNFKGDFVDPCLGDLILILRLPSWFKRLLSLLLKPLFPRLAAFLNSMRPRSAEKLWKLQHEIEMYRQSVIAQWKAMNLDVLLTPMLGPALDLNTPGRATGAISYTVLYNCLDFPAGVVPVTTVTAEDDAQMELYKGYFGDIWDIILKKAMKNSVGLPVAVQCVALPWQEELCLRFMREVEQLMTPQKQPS
Method in brief: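 Rat brain membranes from Wistar rats, 10 μg protein, in 1 mM EDTA, 10 mM Tris, pH 7.6. Test compound at 1 nM–10 μM, pre-incubated with enzyme 5–60 min, or reaction started with enzyme when not pre-incubated. Substrate 2 μM AEA + 5 nM 3H‑AEA + 0.1% fatty acid-free BSA, 30 min at room temperature with agitation. Charcoal stop; supernatant 3H‑ethanolamine counted. Blank and vehicle controls; IC50 from normalized variable-slope sigmoidal fit.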

[5] = GLP rat toxicology studies; type: in vivo; conditions: 100 mg·kg^−1, assuming brain:plasma ratio of 1:5
[6] = target: T2, rat brain fatty acid amide hydrolase (Rattus norvegicus, UniProt P97612); assay: FAAH progression curves, kinetic constants k obs and k inact/K I; type: biochemical; conditions: inhibition of rat brain FAAH, 37°C
T2 sequence (P97612 1-579): T1 sequence (P97612 1-579)

CYP2C19 = CYP2C19 (Homo sapiens, UniProt P33261); assay: CYP inhibition, pooled human liver microsomes; type: in vitro ADME; conditions: 0.33–99.2 μM, co‐ and pre‐incubation
Sequence of CYP2C19 (P33261 whole entry): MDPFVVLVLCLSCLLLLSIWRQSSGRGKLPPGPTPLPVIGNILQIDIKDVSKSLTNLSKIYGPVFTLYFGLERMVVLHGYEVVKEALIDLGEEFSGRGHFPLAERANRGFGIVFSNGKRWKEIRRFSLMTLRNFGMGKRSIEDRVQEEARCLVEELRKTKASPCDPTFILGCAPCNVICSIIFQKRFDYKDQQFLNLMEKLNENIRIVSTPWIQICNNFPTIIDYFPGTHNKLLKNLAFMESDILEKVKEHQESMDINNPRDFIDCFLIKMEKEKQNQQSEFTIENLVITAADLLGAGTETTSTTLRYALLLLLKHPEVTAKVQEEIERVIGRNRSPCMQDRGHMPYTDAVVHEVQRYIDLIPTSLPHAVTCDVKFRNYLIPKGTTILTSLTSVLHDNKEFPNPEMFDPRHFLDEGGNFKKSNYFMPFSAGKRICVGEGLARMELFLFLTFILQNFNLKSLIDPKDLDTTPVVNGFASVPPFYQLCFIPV
Method in brief: as §3

CYP2C8 = CYP2C8 (Homo sapiens, UniProt P10632); assay: CYP inhibition, pooled human liver microsomes; type: in vitro ADME; conditions: 0.33–99.2 μM, co‐ and pre‐incubation
Sequence of CYP2C8 (P10632 whole entry): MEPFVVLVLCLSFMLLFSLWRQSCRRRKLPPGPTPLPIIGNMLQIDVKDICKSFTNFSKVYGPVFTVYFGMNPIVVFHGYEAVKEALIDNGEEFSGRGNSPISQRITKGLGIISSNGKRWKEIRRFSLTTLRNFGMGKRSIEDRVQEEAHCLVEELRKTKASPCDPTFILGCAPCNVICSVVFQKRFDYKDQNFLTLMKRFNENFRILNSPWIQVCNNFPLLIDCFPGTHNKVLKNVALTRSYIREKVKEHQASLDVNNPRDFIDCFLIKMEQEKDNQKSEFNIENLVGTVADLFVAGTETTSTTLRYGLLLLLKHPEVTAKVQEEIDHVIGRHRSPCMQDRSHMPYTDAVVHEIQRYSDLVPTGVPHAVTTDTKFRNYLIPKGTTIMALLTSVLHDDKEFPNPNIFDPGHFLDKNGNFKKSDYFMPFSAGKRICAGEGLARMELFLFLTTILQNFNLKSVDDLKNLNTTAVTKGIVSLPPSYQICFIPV
Method in brief: as §3

SHRSP = assay: Stroke‐prone spontaneously hypertensive rats; type: in vivo, rat; conditions: 30 mg·kg^−1 p.o. daily
Method in brief: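 SHRSP rats on stroke-prone diet with high-salt intake, n = 30 per group, received daily oral 0.2% HPMC vehicle or test compound at 30 mg·kg−1 in 0.2% HPMC (4 ml·kg−1). Normal-diet, tap-water controls (n = 10) received vehicle. Dosing continued until about half of either treated group had died; surviving rats' brains were examined histologically.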

[7] = Protein binding to cell homogenates; type: in vitro ADME; conditions: 500 μg·ml^−1 of protein

CN(C(=O)n1cnc(-c2ccc[n+]([O-])c2)c1)C1CCCCC1 [BIA 10‐2474, 3‐(1‐(cyclohexyl (methyl)carbamoyl)‐1H‐imidazol‐4‐yl)pyridine 1‐oxide]
level in all brain sections ([1]; 24 hr after acute and 24, 48 and 72 hr after chronic administration): < 50 ng·g^−1 of tissue | brain levels, acute versus repeated oral administration ([1]; any brain region and time point): no significant differences | inhibition (OAT3): 34% | rats in which PLA2g6 was completely inhibited (CaI‐PLA2 (PLA2G6); 30 mg·kg^−1): four out of six rats | rats in which PLA2g6 was completely inhibited (CaI‐PLA2 (PLA2G6); 100 mg·kg^−1): three out of six rats | inhibition at 10 μg·ml^−1 (OCT1): 26% | maximum inhibition, MATE2‐K (human MATE2-K): 59% | pIC50 (human MATE2-K; IC50, MATE2‐K‐mediated probe substrate accumulation): 5.46 and 5.47 | effect on OATP1B1‐mediated probe substrate accumulation (human OATP1B1): did not influence | AEA ([2]; 0.01 mg·kg^−1 p.o.): 89.5 ± 9.3 % of control | OEA ([2]; 0.01 mg·kg^−1 p.o.): 109.1 ± 8.6 % of control | PEA ([2]; 0.01 mg·kg^−1 p.o.): 107.2 ± 8.8 % of control | AEA ([2]; 0.03 mg·kg^−1 p.o.): 87.0 ± 10.3 % of control | OEA ([2]; 0.03 mg·kg^−1 p.o.): 143.1 ± 30.6 % of control | PEA ([2]; 0.03 mg·kg^−1 p.o.): 178.6 ± 62.7 % of control | AEA ([2]; 0.1 mg·kg^−1 p.o.): 136.8 ± 16.4 % of control | OEA ([2]; 0.1 mg·kg^−1 p.o.): 676.5 ± 89.8 % of control | PEA ([2]; 0.1 mg·kg^−1 p.o.): 1027.6 ± 148.0 % of control | AEA ([2]; 0.3 mg·kg^−1 p.o.): 172.1 ± 29.5 % of control | OEA ([2]; 0.3 mg·kg^−1 p.o.): 804.0 ± 107.6 % of control | PEA ([2]; 0.3 mg·kg^−1 p.o.): 1,223.3 ± 159.6 % of control | inhibition at 10 μg·ml^−1 (OCT2): 25% | brain 2‐AG level ([3]; 1 hr, vehicle 45.1 ± 7.9): 30.4 ± 11.7 µg/g | brain 2‐AG level ([3]; 4 hr, vehicle 40.9 ± 3.4): 44.5 ± 4.9 µg/g | brain 2‐AG level ([3]; 8 hr, vehicle 39.0 ± 13.2): 34.9 ± 7.7 µg/g | brain 2‐AG level ([3]; 24 hr, vehicle 38.0 ± 5.7): 31.4 ± 9.4 µg/g | inhibitory effect on CY1A2 (CYP1A2): did not exhibit any inhibitory effects | pIC50 ([4]; IC50 [95% CI], pre‐incubation 0 min): 5.95 | pIC50 ([4]; IC50 [95% CI], pre‐incubation 5 min): 5.93 | pIC50 ([4]; IC50 [95% CI], pre‐incubation 15 min): 6.20 | pIC50 ([4]; IC50 [95% CI], pre‐incubation 30 min): 6.37 | pIC50 ([4]; IC50 [95% CI], pre‐incubation 45 min): 6.44 | pIC50 ([4]; IC50 [95% CI], pre‐incubation 60 min): 6.40 | pIC50 ([4]; IC50 values over all pre‐incubation times, rat brain membranes): 5.95 to 6.44 | IC50 fold higher than those for JNJ‐42165279 ([4]; rat brain membranes): 2–4 fold | maximum brain concentrations (suggested) [5]: around 20 μM | k inact/K I [6]: 1,243 M·s^−1 | inhibitory effect on CYP2C19 (CYP2C19): did not exhibit any inhibitory effects | inhibitory effect on CYP2C8 (CYP2C8): did not exhibit any inhibitory effects | effect on mortality rate compared with vehicle (SHRSP; log‐rank test P = .1882): no effect | surviving rats with haemorrhage in the hippocampus and dorsal cortex (SHRSP; vehicle three of the 14): Three of the 17

O=C(Nc1cccnn1)N1CCC(=Cc2cccc(Oc3ccc(C(F)(F)F)cn3)c2)CC1 [PF‐04457845]
AEA ([2]; 0.003 mg·kg^−1 p.o.): 88.5 ± 7.5 % of control | OEA ([2]; 0.003 mg·kg^−1 p.o.): 97.1 ± 8.0 % of control | PEA ([2]; 0.003 mg·kg^−1 p.o.): 100.6 ± 16.4 % of control | AEA ([2]; 0.01 mg·kg^−1 p.o.): 220.2 ± 46.9 % of control | OEA ([2]; 0.01 mg·kg^−1 p.o.): 837.5 ± 115.5 % of control | PEA ([2]; 0.01 mg·kg^−1 p.o.): 984.3 ± 107.1 % of control | AEA ([2]; 0.03 mg·kg^−1 p.o.): 257.6 ± 16.9 % of control | OEA ([2]; 0.03 mg·kg^−1 p.o.): 886.1 ± 42.6 % of control | PEA ([2]; 0.03 mg·kg^−1 p.o.): 1073.1 ± 85.1 % of control | AEA ([2]; 0.1 mg·kg^−1 p.o.): 268.7 ± 10.8 % of control | OEA ([2]; 0.1 mg·kg^−1 p.o.): 933.4 ± 17.5 % of control | PEA ([2]; 0.1 mg·kg^−1 p.o.): 1080.9 ± 62.0 % of control | AEA ([2]; 0.3 mg·kg^−1 p.o.): 309.4 ± 16.6 % of control | OEA ([2]; 0.3 mg·kg^−1 p.o.): 961.4 ± 48.2 % of control | PEA ([2]; 0.3 mg·kg^−1 p.o.): 1,141.9 ± 56.3 % of control | pIC50 ([4]; read-out: IC50 [95% CI], pre‐incubation 0 min): 8.41 | pIC50 ([4]; read-out: IC50 [95% CI], pre‐incubation 5 min): 8.55 | pIC50 ([4]; read-out: IC50 [95% CI], pre‐incubation 15 min): 8.82 | pIC50 ([4]; read-out: IC50 [95% CI], pre‐incubation 30 min): 8.57 | pIC50 ([4]; read-out: IC50 [95% CI], pre‐incubation 45 min): 8.57 | pIC50 ([4]; read-out: IC50 [95% CI], pre‐incubation 60 min): 8.70 | k inact/K I [6]: 167,333 M·s^−1 | mean % free fraction ± SD [7]: 28.0 ± 3.9%
